Reference: ChEMBL document CHEMBL3758134, “Avertoxins A-D, Prenyl Asteltoxin Derivatives from Aspergillus versicolor Y10, an Endophytic Fungus of Huperzia serrata” (J Nat Prod, 2015)
Values belong to the compound of their own block, whether it stands above or below them.

Legend:
MDA-MB-231 = assay: Antiproliferative activity against human MDA-MB-231 cells assessed as cell viability after 72 hrs by SRB assay; assay type: functional, cell-based; settings: MDA-MB-231, 72 h
Method in brief: (§1)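 Cells grown in DMEM with 10% FBS and exposed to compound for 72 h. Viability read by sulforhodamine B (SRB) staining.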

[1] = Antiproliferative activity against human HCT116 cells assessed as cell viability after 72 hrs by SRB assay; assay type: functional, cell-based; settings: HCT-116, 72 h; method in brief: as §1
HeLa = assay: Antiproliferative activity against human HeLa cells assessed as cell viability after 72 hrs by SRB assay; assay type: functional, cell-based; method in brief: as §1
Acetylcholinesterase = Acetylcholinesterase (Homo sapiens, UniProt P22303); assay: Inhibition of human acetylcholinesterase after 30 mins by microplate reader-based Ellman's method
Acetylcholinesterase, sequence (P22303 whole entry): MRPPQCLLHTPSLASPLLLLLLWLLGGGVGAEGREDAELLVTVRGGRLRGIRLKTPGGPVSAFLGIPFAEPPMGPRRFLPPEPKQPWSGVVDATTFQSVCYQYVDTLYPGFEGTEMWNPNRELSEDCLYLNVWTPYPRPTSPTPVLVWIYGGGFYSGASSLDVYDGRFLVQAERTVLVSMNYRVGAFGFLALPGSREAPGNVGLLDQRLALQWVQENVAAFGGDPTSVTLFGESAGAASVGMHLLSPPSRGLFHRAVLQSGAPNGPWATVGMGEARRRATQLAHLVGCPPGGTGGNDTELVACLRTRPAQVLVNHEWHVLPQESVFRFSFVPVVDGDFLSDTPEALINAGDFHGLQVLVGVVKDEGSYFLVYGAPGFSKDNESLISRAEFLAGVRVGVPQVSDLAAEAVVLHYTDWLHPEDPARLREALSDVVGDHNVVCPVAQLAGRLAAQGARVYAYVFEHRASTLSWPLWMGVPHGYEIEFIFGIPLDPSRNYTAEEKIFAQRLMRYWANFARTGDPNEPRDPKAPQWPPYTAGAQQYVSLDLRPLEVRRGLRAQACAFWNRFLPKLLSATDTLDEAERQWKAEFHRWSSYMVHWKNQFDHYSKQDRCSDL

Structure (SMILES): CC[C@H]1O[C@@H]2O[C@H](/C=C/C=C/C=C/c3oc(=O)cc(OC)c3C)[C@H](O)[C@]2(C)[C@@]1(C)O
- IC50 (MDA-MB-231): > 50 µM
- IC50 [1]: > 50 µM
- IC50 (HeLa): > 50 µM

Structure (SMILES): CC[C@H]1O[C@@H]2O[C@H](/C=C/C=C/C=C/c3oc(=O)cc(OC/C=C(\C)C(=O)OC)c3C)[C@H](O)[C@]2(C)[C@@]1(C)O
- IC50 (MDA-MB-231): 35 µM
- IC50 [1]: 9 µM
- IC50 (HeLa): > 50 µM
- IC50 (Acetylcholinesterase): 14.9 µM

Structure (SMILES): CC[C@H]1O[C@@H]2O[C@H](/C=C/C=C/C=C/c3oc(=O)c4c(c3C)O[C@H](C)C4(C)C)[C@H](O)[C@]2(C)[C@@]1(C)O
- IC50 (MDA-MB-231): > 50 µM
- IC50 [1]: 50 µM
- IC50 (HeLa): 48 µM

Structure (SMILES): CC[C@H]1O[C@@H]2O[C@H](/C=C/C=C/C=C/c3oc(=O)cc(OCC=C(C)C)c3C)[C@H](O)[C@]2(C)[C@@]1(C)O
- IC50 (MDA-MB-231): 37 µM
- IC50 [1]: 44 µM
- IC50 (HeLa): 48 µM

Structure (SMILES): COC(=O)/C(C)=C/COc1cc(=O)oc(/C=C/C=C/C=C/[C@H]2O[C@H]3O[C@H](C)[C@](C)(O)[C@@]3(C)[C@H]2O)c1C
- IC50 (MDA-MB-231): 28 µM
- IC50 [1]: 21 µM
- IC50 (HeLa): 11 µM

- IC50 (MDA-MB-231): 4.2 µM
- IC50 (HeLa): 3.2 µM
Structure (SMILES): COc1cc([C@@H]2c3cc4c(cc3[C@@H](O[C@@H]3O[C@@H]5CO[C@@H](C)O[C@H]5[C@H](O)[C@H]3O)[C@H]3COC(=O)[C@H]23)OCO4)cc(OC)c1O [ETOPOSIDE]
- IC50 [1]: 26.1 µM
